Source: ChEMBL document CHEMBL4038284, “Synthesis of novel quinoline-based 4,5-dihydro-1H-pyrazoles as potential anticancer, antifungal, antibacterial and antiprotozoal agents” (Eur J Med Chem, 2017)
Values after ≈ are worked out from the molar mass of the structure shown. Active and inactive are the calls of the source. The rule behind the calls is not given here.

Columns and labels:
CAKI-1 = experiment: Growth inhibition of human Caki1 cells at 10 uM incubated for 48 hrs by sulforhodamine B assay; type: functional, cell-based
Outline: (§1)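 NCI 60-cell-line screen at a single 10 µM dose. Cells in RPMI-1640 with 5% FBS and 2 mM L-glutamine, pre-incubated 24 h, then treated for 48 h at 37 °C. TCA fixation, sulforhodamine B staining, absorbance at 515 nm. Percentage growth calculated against time-zero and untreated controls.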

K562 = experiment: Growth inhibition of human K562 cells at 10 uM incubated for 48 hrs by sulforhodamine B assay; type: functional, cell-based
Outline: (§2)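 NCI 60-line panel, single 10 μM dose. Cells were grown in RPMI-1640 with 5% FBS and 2 mM L-glutamine and pre-incubated 24 h before compound addition (DMSO stock). Exposure was 48 h at 37 °C, 5% CO2. Cells were fixed with cold TCA (10% final), stained with 0.4% SRB, bound dye dissolved in 10 mM Tris base, A515 read. Growth was taken relative to time-zero and untreated control plates.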

SF-539 = experiment: Growth inhibition of human SF539 cells at 10 uM incubated for 48 hrs by sulforhodamine B assay; type: functional, cell-based; outline: as §2
Leishmania panamensis = experiment: Antileshmanial activity against EpiR/GFP fused Leishmania panamensis MHOM/CO/87/UA140 intracellular amastigotes infected in human […] cells after 72 hrs by flow cytometric method; type: functional, cell-based; conditions: MHOM/CO/87/UA140, 72 h
Outline: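 PMA-treated U-937 cells (3 × 10^5 cells/mL) infected with stationary-phase GFP L. panamensis promastigotes (15:1), 3 h at 34 °C, then washed. After 24 h, compounds added at 50, 12.5, 3.125 and 0.78 µg/mL for 72 h at 37 °C. EC50 by Probit; triplicate, two experiments.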

786-0 = experiment: Growth inhibition of human 786-0 cells at 10 uM incubated for 48 hrs by sulforhodamine B assay; type: functional, cell-based; outline: as §1
Hs-578T = experiment: Growth inhibition of human Hs578T cells at 10 uM incubated for 48 hrs by sulforhodamine B assay; type: functional, cell-based; outline: as §2
HCT-116 = experiment: Growth inhibition of human HCT116 cells at 10 uM incubated for 48 hrs by sulforhodamine B assay; type: functional, cell-based; outline: as §1
Cryptococcus neoformans [1] = experiment: Antifungal activity against Cryptococcus neoformans ATCC 32264 incubated for 48 hrs under dark condition by broth microdilution method; type: functional; conditions: ATCC 32264, 48 h
Outline: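 CLSI M27-A3 broth microdilution in RPMI-1640, DMSO ≤1%, compounds at 250-0.98 µg/mL final. Inoculum 1-5 × 10^3 CFU/mL. Incubated 48 h at 30 °C in a moist dark chamber, read at OD405. MIC80 and MIC50 taken from % inhibition dose-response curves (mean ± SEM, triplicate). Amphotericin B was the positive control.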

HCC 2998 = experiment: Growth inhibition of human HCC2998 cells at 10 uM incubated for 48 hrs by sulforhodamine B assay; type: functional, cell-based; outline: as §1
Candida albicans [2] = experiment: Growth inhibition of Candida albicans ATCC 10231 at 250 ug/ml incubated for 48 hrs under dark condition by broth microdilution method relative to control; type: functional; conditions: ATCC 10231, 48 h, read-out: GI
Outline: (§3)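 CLSI M27-A3 broth microdilution in RPMI-1640, DMSO ≤1%. Inoculum 1-5 × 10^3 CFU/mL. Incubated 48 h at 30 °C, dark. % inhibition = 100 − (OD405 test − sterility control)/(OD405 growth control − sterility control), with growth and sterility control wells. Triplicate.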

SR = experiment: Growth inhibition of human SR cells at 10 uM incubated for 48 hrs by sulforhodamine B assay; type: functional, cell-based
Outline: (§4)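 NCI-60 single-dose screen at 10 µM for 48 h. Cells were grown in RPMI-1640 with 5% FBS and 2 mM L-glutamine and preincubated 24 h before compound. Time-zero plates were TCA-fixed at compound addition. After exposure, cells were TCA-fixed, stained with SRB and read at 515 nm. Percentage growth was calculated against time-zero and untreated-control absorbances.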

Candida albicans [3] = experiment: Growth inhibition of Candida albicans ATCC 10231 at 7.8 ug/ml incubated for 48 hrs under dark condition by broth microdilution method relative to control; type: functional; conditions: ATCC 10231, 48 h, read-out: GI; outline: as §3
OVCAR-3 = experiment: Growth inhibition of human OVCAR3 cells at 10 uM incubated for 48 hrs by sulforhodamine B assay; type: functional, cell-based; outline: as §2
Klebsiella pneumoniae [4] = experiment: Antibacterial activity against ESBL positive Klebsiella pneumoniae ATCC 700603 after 24 hrs by resazurin dye based microdilution assay; type: functional; conditions: Klebsiella pneumoniae, 700603, 24 h
Outline: (§5)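 MIC taken as the lowest concentration giving visible inhibition and/or by resazurin (1 mg/mL). Gentamicin was the control. Run in duplicate, repeated at least three times.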

UACC-257 = experiment: Growth inhibition of human UACC257 cells at 10 uM incubated for 48 hrs by sulforhodamine B assay; type: functional, cell-based; outline: as §4
Cryptococcus neoformans [5] = experiment: Growth inhibition of Cryptococcus neoformans ATCC 32264 at 250 ug/ml incubated for 48 hrs under dark condition by broth microdilution method relative to control; type: functional; conditions: ATCC 32264, 48 h, read-out: GI; outline: as §3
BT-549 = experiment: Growth inhibition of human BT549 cells at 10 uM incubated for 48 hrs by sulforhodamine B assay; type: functional, cell-based; outline: as §1
HOP-62 = experiment: Growth inhibition of human HOP62 cells at 10 uM incubated for 48 hrs by sulforhodamine B assay; type: functional, cell-based; outline: as §1
Neisseria gonorrhoeae = experiment: Antibacterial activity against beta lactamase positive Neisseria gonorrhoeae ATCC 31426 by oxidase test; type: functional
Outline: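 Agar dilution MIC on GC agar with 1% isovitalex containing increasing compound concentrations. Plates inoculated with about 1×10^4 CFU (5 µL). MIC is the lowest concentration that inhibited growth, with growth confirmed by oxidase test. Run in duplicate, repeated at least three times.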

UACC-62 = experiment: Growth inhibition of human UACC62 cells at 10 uM incubated for 48 hrs by sulforhodamine B assay; type: functional, cell-based; outline: as §4
MDA-MB-468 = experiment: Growth inhibition of human MDA-MB-468 cells at 10 uM incubated for 48 hrs by sulforhodamine B assay; type: functional, cell-based; outline: as §2
Cryptococcus neoformans [6] = experiment: Growth inhibition of Cryptococcus neoformans ATCC 32264 at 125 ug/ml incubated for 48 hrs under dark condition by broth microdilution method relative to control; type: functional; conditions: ATCC 32264, 48 h, read-out: GI; outline: as §3
Cryptococcus neoformans [7] = experiment: Growth inhibition of Cryptococcus neoformans ATCC 32264 at 3.4 ug/ml incubated for 48 hrs under dark condition by broth microdilution method relative to control; type: functional; conditions: ATCC 32264, 48 h, read-out: GI
Klebsiella pneumoniae [8] = experiment: Antibacterial activity against carbapenemase positive Klebsiella pneumoniae BAA 1705 after 24 hrs by resazurin dye based microdilution assay; type: functional; conditions: BAA 1705, 24 h; outline: as §5
ACHN = experiment: Growth inhibition of human ACHN cells at 10 uM incubated for 48 hrs by sulforhodamine B assay; type: functional, cell-based; outline: as §1
OVCAR-4 = experiment: Growth inhibition of human OVCAR4 cells at 10 uM incubated for 48 hrs by sulforhodamine B assay; type: functional, cell-based; outline: as §2
NCI-H522 = experiment: Growth inhibition of human NCI-H522 cells at 10 uM incubated for 48 hrs by sulforhodamine B assay; type: functional, cell-based; outline: as §2
MOLT-4 = experiment: Growth inhibition of human MOLT4 cells at 10 uM incubated for 48 hrs by sulforhodamine B assay; type: functional, cell-based; outline: as §2
RXF 393 = experiment: Growth inhibition of human RXF393 cells at 10 uM incubated for 48 hrs by sulforhodamine B assay; type: functional, cell-based; outline: as §2

Clc1ccc(C2=NN(c3cc(Cl)cc(Cl)c3)C(c3cccc(Nc4ccnc5cc(Cl)ccc45)c3)C2)cc1 (centres undefined)
growth inhibition (GI) (CAKI-1): inactive
growth inhibition (GI) (K562): inactive
growth inhibition (GI) (SF-539): inactive
EC50 (Leishmania panamensis): 12 µg/mL (≈ 20.8 µM)
growth inhibition (GI) (786-0): inactive
growth inhibition (GI) (Hs-578T): inactive
growth inhibition (GI) (HCT-116): inactive
MIC50 (Cryptococcus neoformans [1]): ≥ 250 µg/mL
MIC80 (Cryptococcus neoformans [1]): ≥ 250 µg/mL
growth inhibition (GI) (HCC 2998): inactive
inhibition of growth at 250 µg/mL (Candida albicans [2]): 35%
growth inhibition (GI) (SR): inactive
inhibition of growth at 7.8 µg/mL (Candida albicans [3]): 6.01%
growth inhibition (GI) (OVCAR-3): inactive
MIC (Klebsiella pneumoniae [4]): > 1000 µg/mL
growth inhibition (GI) (UACC-257): inactive
inhibition of growth at 250 µg/mL (Cryptococcus neoformans [5]): 8.42%
growth inhibition (GI) (BT-549): inactive
growth inhibition (GI) (HOP-62): inactive
MIC (Neisseria gonorrhoeae): > 1000 µg/mL
growth inhibition (GI) (UACC-62): inactive
growth inhibition (GI) (MDA-MB-468): inactive
inhibition of growth at 125 µg/mL (Cryptococcus neoformans [6]): 4.65%
inhibition of growth at 3.4 µg/mL (Cryptococcus neoformans [7]): 0%
MIC (Klebsiella pneumoniae [8]): > 1000 µg/mL
growth inhibition (GI) (ACHN): inactive
growth inhibition (GI) (OVCAR-4): inactive
growth inhibition (GI) (NCI-H522): inactive
growth inhibition (GI) (MOLT-4): inactive
growth inhibition (GI) (RXF 393): inactive

COc1ccc(C2=NN(c3ccccc3)C(c3cccc(Nc4ccnc5cc(Cl)ccc45)c3)C2)cc1 (centres undefined)
growth inhibition (GI) (CAKI-1): inactive
growth inhibition (GI) (K562): inactive
growth inhibition (GI) (SF-539): inactive
EC50 (Leishmania panamensis): 6.93 µg/mL (≈ 13.7 µM)
growth inhibition (GI) (786-0): inactive
growth inhibition (GI) (Hs-578T): inactive
growth inhibition (GI) (HCT-116): inactive
MIC50 (Cryptococcus neoformans [1]): ≥ 250 µg/mL
MIC80 (Cryptococcus neoformans [1]): ≥ 250 µg/mL
growth inhibition (GI) (HCC 2998): inactive
inhibition of growth at 250 µg/mL (Candida albicans [2]): 25.6%
growth inhibition (GI) (SR): inactive
inhibition of growth at 7.8 µg/mL (Candida albicans [3]): 7.57%
growth inhibition (GI) (OVCAR-3): inactive
MIC (Klebsiella pneumoniae [4]): > 1000 µg/mL
growth inhibition (GI) (UACC-257): inactive
inhibition of growth at 250 µg/mL (Cryptococcus neoformans [5]): 32.2%
growth inhibition (GI) (BT-549): inactive
growth inhibition (GI) (HOP-62): inactive
MIC (Neisseria gonorrhoeae): > 1000 µg/mL
growth inhibition (GI) (UACC-62): inactive
growth inhibition (GI) (MDA-MB-468): inactive
inhibition of growth at 125 µg/mL (Cryptococcus neoformans [6]): 16.9%
inhibition of growth at 3.4 µg/mL (Cryptococcus neoformans [7]): 2.74%
MIC (Klebsiella pneumoniae [8]): > 1000 µg/mL
growth inhibition (GI) (ACHN): inactive
growth inhibition (GI) (OVCAR-4): inactive
growth inhibition (GI) (NCI-H522): inactive
growth inhibition (GI) (MOLT-4): inactive
growth inhibition (GI) (RXF 393): inactive

COc1cc(C(=O)/C=C/c2cccc(Nc3ccnc4cc(Cl)ccc34)c2)cc(OC)c1OC
growth inhibition (GI) (K562): Active
growth inhibition (GI) (SF-539): Active
EC50 (Leishmania panamensis): 5.92 µg/mL (≈ 12.5 µM)
growth inhibition (GI) (786-0): Active
growth inhibition (GI) (Hs-578T): Active
growth inhibition (GI) (HCT-116): Active
MIC50 (Cryptococcus neoformans [1]): ≥ 250 µg/mL
MIC80 (Cryptococcus neoformans [1]): ≥ 250 µg/mL
growth inhibition (GI) (HCC 2998): Active
inhibition of growth at 250 µg/mL (Candida albicans [2]): 13.7%
growth inhibition (GI) (SR): Active
inhibition of growth at 7.8 µg/mL (Candida albicans [3]): 2.51%
growth inhibition (GI) (OVCAR-3): Active
MIC (Klebsiella pneumoniae [4]): > 1000 µg/mL
growth inhibition (GI) (UACC-257): Active
inhibition of growth at 250 µg/mL (Cryptococcus neoformans [5]): 7.12%
growth inhibition (GI) (BT-549): Active
growth inhibition (GI) (HOP-62): Active
MIC (Neisseria gonorrhoeae): > 1000 µg/mL
growth inhibition (GI) (UACC-62): Active
growth inhibition (GI) (MDA-MB-468): Active
inhibition of growth at 125 µg/mL (Cryptococcus neoformans [6]): 6.74%
inhibition of growth at 3.4 µg/mL (Cryptococcus neoformans [7]): 0%
MIC (Klebsiella pneumoniae [8]): > 1000 µg/mL
growth inhibition (GI) (ACHN): Active
growth inhibition (GI) (OVCAR-4): Active
growth inhibition (GI) (NCI-H522): Active
growth inhibition (GI) (MOLT-4): Active
growth inhibition (GI) (RXF 393): Active
